From ChEMBL document CHEMBL4680236, “Design, synthesis and structure-activity relationships of novel 15-membered macrolides: Quinolone/quinoline-containing sidechains tethered to the C-6 position of azithromycin acylides” (Eur J Med Chem, 2020)
In brackets after ≈: the same amount, converted by molar mass.

How the values were obtained:
Assay type in all cases: functional
[1] = system: Streptococcus pneumoniae; assay: Antibacterial activity against penicillin-susceptible Streptococcus pneumoniae PU09 harboring mef gene assessed as reduction in microbial growth
[2] = system: Haemophilus influenzae; assay: Antibacterial activity against azithromycin-susceptible Haemophilus influenzae ATCC 49247 assessed as reduction in microbial growth
[3] = system: Streptococcus pneumoniae; assay: Bactericidal activity against MLSB-resistant Streptococcus pneumoniae 07P390 harboring ermB gene assessed as reduction in microbial growth
In short: (§1)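 Bacteria were exposed to 1- to 8-fold their MIC of test sample, then transferred to fresh culture medium without antibacterial compound and incubated for the required time. Colonies were then counted. MBC is the lowest concentration giving a reduction in colony number of >3 Log₁₀.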

[4] = system: Haemophilus influenzae; assay: Bactericidal activity against azithromycin-susceptible Haemophilus influenzae ATCC 49247
In short: (§2)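 Bacteria were exposed to 1- to 8-fold MIC of the sample, then transferred to fresh medium without antibacterial. After further incubation, colonies were counted. MBC was taken as the lowest concentration giving a >3 log10 reduction in colony number.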

[5] = system: Staphylococcus aureus; assay: Antibacterial activity against MLSB/methicillin/ciprofloxacin-resistant Staphylococcus aureus PU32 harboring ermA gene assessed as reduction in microbial growth
[6] = system: Staphylococcus aureus; assay: Bactericidal activity against MLSB/methicillin/ciprofloxacin-resistant Staphylococcus aureus PU32 harboring ermA gene; in short: as §1
[7] = system: Streptococcus pneumoniae; assay: Antibacterial activity against Erythromycin-susceptible Streptococcus pneumoniae ATCC 49619 assessed as reduction in microbial growth
[8] = system: Haemophilus influenzae; assay: Ratio of MBC to MIC against azithromycin-susceptible Haemophilus influenzae ATCC 49247
[9] = system: Streptococcus pneumoniae; assay: Bactericidal activity against penicillin-susceptible Streptococcus pneumoniae PU09 harboring mef gene; in short: as §1
[10] = system: Streptococcus pyogenes; assay: Antibacterial activity against MLSB-resistant Streptococcus pyogenes 12-206 harboring ermA gene assessed as reduction in microbial growth
[11] = system: Streptococcus pyogenes; assay: Bactericidal activity against MLSB-resistant Streptococcus pyogenes 12-206 harboring ermA gene; in short: as §1
[12] = system: Staphylococcus aureus; assay: Bactericidal activity against MLSB/methicillin-resistant Staphylococcus aureus 15B196; in short: as §1
[13] = system: Streptococcus pneumoniae; assay: Ratio of MBC to MIC against penicillin-susceptible Streptococcus pneumoniae PU09
[14] = system: Streptococcus pyogenes; assay: Ratio of MBC to MIC against MLSB-resistant Streptococcus pyogenes 12-206 harboring ermA gene
[15] = system: Streptococcus pneumoniae; assay: Bactericidal activity against Erythromycin-susceptible Streptococcus pneumoniae ATCC 49619; in short: as §2
[16] = system: Staphylococcus aureus; assay: Ratio of MBC to MIC against MLSB/methicillin/ciprofloxacin-resistant Staphylococcus aureus PU32 harboring ermA gene
[17] = system: Streptococcus pneumoniae; assay: Antibacterial activity against MLSB-resistant Streptococcus pneumoniae 07P390 harboring ermB gene assessed as reduction in microbial growth
[18] = system: Staphylococcus aureus; assay: Antibacterial activity against MLSB/methicillin-resistant Staphylococcus aureus 15B196 assessed as reduction in microbial growth
[19] = system: Streptococcus pneumoniae; assay: Ratio of MBC to MIC against Erythromycin-susceptible Streptococcus pneumoniae ATCC 49619

Row | SMILES | MIC [1] [µg/mL] | MIC [2] [µg/mL] | MBC [3] [µg/mL] | MBC [4] [µg/mL] | MIC [5] [µg/mL] | MBC [6] [µg/mL] | MIC [7] [µg/mL] | Ratio [8] | MBC [9] [µg/mL] | MIC [10] [µg/mL] | MBC [11] [µg/mL] | MBC [12] [µg/mL] | Ratio [13] | Ratio [14] | MBC [15] [µg/mL] | Ratio [16] | MIC [17] [µg/mL] | MIC [18] [µg/mL] | Ratio [19]
1 | CC[C@H]1OC(=O)[C@H](C)[C@@H](OC(=O)Cc2ccccn2)[C@H](C)[C@@H](O[C@@H]2O[C@H](C)C[C@H](N(C)C)[C@H]2O)[C@](C)(OC(=O)CCNCCC#Cc2ccc3c(c2)c(=O)c(C(N)=O)cn3CC)C[C@@H](C)CN(C)[C@H](C)[C@@H](O)[C@]1(C)O | 2 | 16 | > 256 | 16 (≈ 15.3 µM) | 32 | > 256 | 0.12 | 1 | 2 (≈ 1.91 µM) | 8 | > 64 | > 256 | 1 | >8 | 0.5 (≈ 0.477 µM) | >8 | 256 | > 256 | 4
2 | CC[C@H]1OC(=O)[C@H](C)[C@@H](OC(=O)Cc2ccccn2)[C@H](C)[C@@H](O[C@@H]2O[C@H](C)C[C@H](N(C)C)[C@H]2O)[C@](C)(OC(=O)CCNCCC#Cc2cncc(C(N)=O)c2)C[C@@H](C)CN(C)[C@H](C)[C@@H](O)[C@]1(C)O | 2 | 64 | > 256 | 128 (≈ 134 µM) | 16 | > 128 | 0.25 | 2 | 4 (≈ 4.2 µM) | 4 | > 32 | > 256 | 2 | >8 | 0.25 (≈ 0.262 µM) | >8 | 128 | > 256 | 1
3 | CC[C@H]1OC(=O)[C@H](C)[C@@H](OC(=O)Cc2ccccn2)[C@H](C)[C@@H](O[C@@H]2O[C@H](C)C[C@H](N(C)C)[C@H]2O)[C@](C)(OC(=O)CCNCCC#Cc2ccc3c(c2)c(=O)c(C(=O)NC)cn3C2CC2)C[C@@H](C)CN(C)[C@H](C)[C@@H](O)[C@]1(C)O | 4 | 64 | 256 | 128 (≈ 119 µM) | > 256 | > 256 | 0.5 | 2 | 8 (≈ 7.45 µM) | 32 | 128 (≈ 119 µM) | > 256 | 2 | 4 | 1 (≈ 0.932 µM) | – | 256 | > 256 | 2
4 | CC[C@H]1OC(=O)[C@H](C)[C@@H](OC(=O)Cc2ccccn2)[C@H](C)[C@@H](O[C@@H]2O[C@H](C)C[C@H](N(C)C)[C@H]2O)[C@](C)(OC(=O)CCNCCC#Cc2ccc3c(c2)c(=O)c(C(N)=O)cn3C2CC2)C[C@@H](C)CN(C)[C@H](C)[C@@H](O)[C@]1(C)O | 4 | 64 | > 256 | 64 (≈ 60.4 µM) | 128 | > 256 | 0.5 | 1 | 4 (≈ 3.78 µM) | 32 | 128 (≈ 121 µM) | > 256 | 1 | 4 | 0.5 (≈ 0.472 µM) | – | 256 | > 256 | 1
5 | CC[C@H]1OC(=O)[C@H](C)[C@@H](OC(=O)Cc2ccccn2)[C@H](C)[C@@H](O[C@@H]2O[C@H](C)C[C@H](N(C)C)[C@H]2O)[C@](C)(OC(=O)CCN2CCN(c3nc4c(cc3F)c(=O)c(C(N)=O)cn4CC)CC2)C[C@@H](C)CN(C)[C@H](C)[C@@H](O)[C@]1(C)O | 2 | 8 | 128 | 8 (≈ 7.38 µM) | 32 | > 256 | 0.5 | 1 | 4 (≈ 3.69 µM) | 16 | > 128 | > 256 | 2 | >8 | 1 (≈ 0.923 µM) | >8 | 64 | 256 | 2
6 | CC[C@H]1OC(=O)[C@H](C)[C@@H](OC(=O)Cc2ccccn2)[C@H](C)[C@@H](O[C@@H]2O[C@H](C)C[C@H](N(C)C)[C@H]2O)[C@](C)(OC(=O)CCN2CCN(c3cc4c(cc3F)c(=O)c(C(N)=O)cn4CC)CC2)C[C@@H](C)CN(C)[C@H](C)[C@@H](O)[C@]1(C)O | 4 | 4 | 128 | 4 (≈ 3.7 µM) | 128 | > 256 | 0.5 | 1 | 8 (≈ 7.39 µM) | 16 | 128 (≈ 118 µM) | 128 (≈ 118 µM) | 2 | 8 | 1 (≈ 0.924 µM) | – | 64 | 128 | 2
7 | CC[C@H]1OC(=O)[C@H](C)[C@@H](OC(=O)Cc2cccnc2)[C@H](C)[C@@H](O[C@@H]2O[C@H](C)C[C@H](N(C)C)[C@H]2O)[C@](C)(OC(=O)CCNCCC#Cc2ccc3c(c2)c(=O)c(C(N)=O)cn3C2CC2)C[C@@H](C)CN(C)[C@H](C)[C@H]2OC(=O)O[C@@]21C | 4 | 64 | 128 | 64 (≈ 59 µM) | 64 | > 256 | 1 | 1 | 8 (≈ 7.37 µM) | 32 | 64 (≈ 59 µM) | > 256 | 2 | 2 | 2 (≈ 1.84 µM) | >4 | 64 | > 256 | 2
8 | CC[C@H]1OC(=O)[C@H](C)[C@@H](OC(=O)Cc2ccccn2)[C@H](C)[C@@H](O[C@@H]2O[C@H](C)C[C@H](N(C)C)[C@H]2O)[C@](C)(OC(=O)CCNCCC#Cc2ccc3[nH]ccc(=O)c3c2)C[C@@H](C)CN(C)[C@H](C)[C@@H](O)[C@]1(C)O | 2 | 64 | > 256 | 128 (≈ 131 µM) | 16 | > 128 | 0.25 | 2 | 4 (≈ 4.1 µM) | 2 | > 16 | > 256 | 2 | >8 | 0.25 (≈ 0.256 µM) | >8 | 256 | > 256 | 1
9 | CC[C@H]1OC(=O)[C@H](C)[C@@H](OC(=O)Cc2ccccn2)[C@H](C)[C@@H](O[C@@H]2O[C@H](C)C[C@H](N(C)C)[C@H]2O)[C@](C)(OC(=O)CCN2CCN(c3cc4c(cc3F)c(=O)c(C(N)=O)cn4C3CC3)CC2)C[C@@H](C)CN(C)[C@H](C)[C@@H](O)[C@]1(C)O | 4 | 64 | 128 | 128 (≈ 117 µM) | 128 | > 256 | 0.25 | 2 | 4 (≈ 3.66 µM) | 16 | 128 (≈ 117 µM) | > 256 | 1 | 8 | 0.5 (≈ 0.457 µM) | – | 128 | > 256 | 2
10 | CC[C@H]1OC(=O)[C@H](C)[C@@H](OC(=O)Cc2ccccn2)[C@H](C)[C@@H](O[C@@H]2O[C@H](C)C[C@H](N(C)C)[C@H]2O)[C@](C)(OC(=O)CCNCCC#Cc2ccc3c(c2)c(=O)c(C(N)=O)cn3C)C[C@@H](C)CN(C)[C@H](C)[C@@H](O)[C@]1(C)O | 2 | 32 | > 256 | 64 (≈ 61.9 µM) | 16 | > 128 | 0.25 | 2 | 4 (≈ 3.87 µM) | 8 | > 64 | > 256 | 2 | >8 | 0.5 (≈ 0.484 µM) | >8 | 256 | > 256 | 2
11 | CC[C@H]1OC(=O)[C@H](C)[C@@H](OC(=O)Cc2ccccn2)[C@H](C)[C@@H](O[C@@H]2O[C@H](C)C[C@H](N(C)C)[C@H]2O)[C@](C)(OC(=O)CCN2CCN(c3cc4c(cc3F)c(=O)c(C(=O)O)cn4C3CC3)CC2)C[C@@H](C)CN(C)[C@H](C)[C@H]2OC(=O)O[C@@]21C | 4 | 8 | > 256 | 16 (≈ 14.3 µM) | > 256 | > 256 | 4 | 2 | 16 (≈ 14.3 µM) | 64 | > 256 | > 256 | 4 | >8 | 16 (≈ 14.3 µM) | – | > 256 | > 256 | 4
